Experimental data gathered from unrelated publications.
Compare with care: the assays were run in different laboratories.
Target: Casein kinase I isoform delta (CSNK1D, Homo sapiens, UniProt P48730)

The remaining signal of `O=c1[nH]c2ccccc2n1C1CCN(Cc2ccc(-c3[nH]c4cc5ncnc5cc4nc3-c3ccccc3)cc2)CC1` is reported as 100% (cell-free assay; 0.5 µM).
For `Cc1nn(C)cc1-c1nc2c(N3CCN(Cc4ccc(Cl)cc4)CC3)c(Cl)cnc2[nH]1`, the remaining binding was 100% (binding; competition with immobilised ligand; 1 µM).
With `Cn1cc(-c2cccc(N3CCc4c(sc5c4CC(C)(C)C5)C3=O)c2CO)cc(Nc2ccncn2)c1=O` the inhibition was 0% (enzyme activity; inhibitor; 1 µM).
With `CC(C)(C)c1cc(C=C(C#N)C#N)cc(Br)c1O` the remaining activity was 85.5% (enzyme activity; inhibitor; 0.5 µM).
The remaining binding of `Nc1ncc(-c2nc(N3CCOCC3)nc(N3CCOCC3)n2)c(C(F)F)n1` is reported as 90% (binding; competition with immobilised ligand; 10 µM).
The remaining binding of `COc1ncccc1-c1cnn2ccc(N3CCN(C(=O)OC(C)C)CC3)nc12` is reported as 85% (binding; competition with immobilised ligand; 1 µM).
With `Cn1cncc1[C@@](O)(COc1ccc(C#N)cc1-c1ccc(OC(F)(F)F)cc1)c1ccc(C#N)cc1` the remaining binding was 94% (cell-free assay; competition with immobilised ligand; 1 µM).
For `Cn1cc(-c2cc(F)cc(N3CCn4c(cc5c4CCCC5)C3=O)c2CO)cc(Nc2ccc(N3CCN(C4COC4)CC3)cn2)c1=O`, the inhibition was 6% (enzyme activity; inhibitor; 0.1 µM).
